The results in this text go back to PubChem BioAssay.

Activity calls are given as the source filed them.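 The calls were made as follows, unless noted: active = visual image review flags a hit and inhibition of aggregation exceeds 20%; inconclusive = visual hit but inhibition at or below 20%; inactive = no hit on visual image review.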

Experiment [1] is described as follows: inhibitors of TNFa-induced NFkB p65 translocation, primary screen, imaging, HUVEC, MLSMR starter and 10KST1 sets (AID 438;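 active = inhibition above 20% together with a positive visual image hit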;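 also: compound added about 3h40 before a 20 min TNFalpha stimulation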;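 as to inhibition: signal is the nuclear over cytoplasmic p65 intensity ratio per well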). The following applies: HUVEC TNFa-induced p65 nuclear translocation; cell count: measured here: nuclei count (cytotoxicity indicator), at 2.08 µM; inhibition: at 2 µM, stronger effect = higher value, 0% TNFa-plus-vehicle, 100% no-TNFa wells.
Experiment [2] can be described thus: reduction of polyQ htt aggregates in cells – imaging, exon1htt(103Q)mCFP cells, high-content imaging, primary screen (AID 483).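 Also: compound exposure lasted 3 days before fixation.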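 As to nuclei count: percent of the per-plate median nuclei count of sample wells.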 The following applies: exon1htt(103Q)mCFP cell line, aggregate imaging, at 2 µM; inhibition of aggregation: stronger effect = higher value; nuclei count: measured here: cell count, toxicity.
The nature of experiment [3]: endothelial E-selectin expression blockers – imaging, HUVEC, immunofluorescence, MLSMR starter and 10KST1 sets, primary screen (AID 487;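 active = visually confirmed hit in the image check and inhibition above 20%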;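 as to inhibition: signal is fraction of cell area covered by stained E-selectin grains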;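 as to nuclei count: 100% = median nuclei count of all wells on the same plate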). The following applies: HUVEC TNFalpha-induced E-selectin immunofluorescence imaging, at 2 µM; inhibition: stronger effect = higher value; nuclei count: measured here: cell number, toxicity.
The target in experiment [4] is Voltage-gated potassium channel subunit beta-2 (Rattus norvegicus) (UniProt P62483). The experiment can be described thus: inhibitors of rat Kvbeta2 reductase activity – biochemical, NADPH fluorescence, primary screen (AID 622;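 active = fluorescence slope higher than the sample average by over 3 SD, cut at about -0.22 in these data, passing the limit was not always enough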;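 also: slope of raw intensity against log time taken from 70 to 1610 s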). The conditions noted are these: recombinant KvBeta, 4-cyanobenzaldehyde reduction, at 10 µM, stronger effect = higher value.
The target is the same in experiment [5]. As to the kind of experiment: enhancers of rat Kvbeta2 NADPH turnover – biochemical, NADPH fluorescence, primary screen (AID 623;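 active = NADPH fluorescence slope more negative than the mean of all samples by about 3 SD, 99.7% confidence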;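 also: fluorescence intensity change per second fitted from 20 to 320 s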). The following applies: Recombinant KvBeta, NADPH fluorescence decrease slope, 10 min; at 10 µM; stronger effect = lower value.
For experiment [6], the target named is Muscarinic acetylcholine receptor M4 (Homo sapiens) (UniProt P08173). The experiment can be described thus: M4-linked GIRK flux change, two-sided – cell-based, HEK293 M4/GIRK, thallium flux, BTC-AM, M4 allosteric agonist project, primary screen (AID 625;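 active = fluorescence slope after compound addition differing from the mean of all tested samples at 99.7% confidence, mostly higher but some lower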;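 also: thallium influx through GIRK channels coupled to M4 in HEK293 cells with BTC-AM dye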). The following applies: at 10 µM, actives lie on both sides. The method, boiled down:
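Material: HEK293 cells with M4 receptor and GIRK channels; Times: cells overnight at 37 °C, BTC-AM loading 1 h, reads 2 min total; Technique: kinetic BTC-AM fluorescence sampled at 1 Hz, 10 s pre-addition baseline; Read-out basis: slope over 15–24 s of trace normalized to starting intensity; Controls: carbachol positive, DMSO negative.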

Experiment [7] can be described thus: blockers of RIG-like receptor reporter activation – cell-based, Sendai virus stimulus, luciferase, 10K MLSCN set, TLR/RLR signaling modifier project, primary screen (AID 602276;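 active = inhibition at or above 50% at 10 µM; inactive = inhibition below 50%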;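 also: firefly luciferase from ISG56 promoter only with Renilla not read in this screen; 0% = Sendai virus plus DMSO and 100% = medium plus DMSO without virus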). The following applies: HEK293 RL24 IRF3 luciferase reporter, at 10 µM, stronger effect = higher value.
Experiment [8] in a line: TLR3 IRF3 reporter activation blockers – cell-based, poly I:C stimulus, luciferase, 10K MLSCN set, primary screen (AID 602277;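 active = inhibition of the reporter signal at or above 50%; inactive = inhibition below 50%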). The following applies: HEK293-TLR3 RL24 IRF3 luciferase reporter, at 10 µM, stronger effect = higher value. A general note: In a reporter assay the amount or activity of a reporter protein is the signal.

Broadly, the inhibition is the change of the read-out against control, counted positive when it falls.

Voltage-gated potassium channel subunit beta-2 (Rattus norvegicus), sequence (P62483 whole entry, looked up): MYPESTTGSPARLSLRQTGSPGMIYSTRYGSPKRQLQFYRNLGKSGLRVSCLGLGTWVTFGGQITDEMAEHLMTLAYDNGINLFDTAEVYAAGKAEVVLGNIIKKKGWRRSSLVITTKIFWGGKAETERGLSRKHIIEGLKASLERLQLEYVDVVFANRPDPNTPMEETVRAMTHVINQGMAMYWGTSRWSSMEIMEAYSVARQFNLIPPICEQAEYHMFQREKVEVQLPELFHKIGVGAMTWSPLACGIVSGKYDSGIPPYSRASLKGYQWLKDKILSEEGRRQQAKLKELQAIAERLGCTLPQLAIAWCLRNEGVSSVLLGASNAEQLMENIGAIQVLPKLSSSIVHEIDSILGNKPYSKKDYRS
Muscarinic acetylcholine receptor M4 (Homo sapiens), sequence (P08173 whole entry, looked up): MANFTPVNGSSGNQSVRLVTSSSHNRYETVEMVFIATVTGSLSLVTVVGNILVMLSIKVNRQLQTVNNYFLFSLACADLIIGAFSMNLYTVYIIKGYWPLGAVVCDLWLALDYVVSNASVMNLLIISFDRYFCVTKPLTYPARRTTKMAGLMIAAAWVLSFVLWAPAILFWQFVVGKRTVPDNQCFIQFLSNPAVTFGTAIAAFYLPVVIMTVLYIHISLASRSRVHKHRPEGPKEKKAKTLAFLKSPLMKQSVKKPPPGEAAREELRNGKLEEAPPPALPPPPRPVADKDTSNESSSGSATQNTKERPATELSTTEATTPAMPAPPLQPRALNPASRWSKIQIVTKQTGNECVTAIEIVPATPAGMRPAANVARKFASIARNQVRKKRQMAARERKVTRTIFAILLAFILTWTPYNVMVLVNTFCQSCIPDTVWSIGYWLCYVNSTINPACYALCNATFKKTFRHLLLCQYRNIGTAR

`CCOC(=O)c1cc2sccc2n1CC(=O)Nc1ccc(OC)cc1OC`: the cell count in experiment [1] came to 550. The inhibition in experiment [1] is -28.2% (inactive); in experiment [3], -22.6% (inactive); in experiment [7], 19% (inactive); in experiment [8], 32.5% (inactive). For the same molecule, in experiment [2], the inhibition of aggregation was 2.8% (inactive). The results for the nuclei count in experiment [2] and in experiment [3] were 96.6% and 107%, respectively. Also, the results for the fluorescence slope in experiment [4] and in experiment [6] were -0.542 (inactive) and 0.00418 (inactive), respectively. For the same molecule, the NADPH fluorescence slope in experiment [5] was 5.3e-06 (inactive).

Regarding `O=C(NCC1CCCO1)C1CC(c2ccc(Cl)c(Cl)c2)=NO1` (centres undefined), the cell count in experiment [1] came to 838. Also, the inhibition in experiment [1] was -0.7% (inactive); in experiment [3], -247% (inactive); in experiment [7] it was 3.78% (inactive); in experiment [8], -3.62% (inactive). Further, the inhibition of aggregation in experiment [2] was 4.4% (inactive). The nuclei count was found to be 103% in experiment [2] and 132% in experiment [3]. Besides, the fluorescence slope in experiment [4] is -0.472 (inactive); in experiment [6], 0.00536 (inactive). Also, in experiment [5], the NADPH fluorescence slope is -3.1e-05 (inactive).

For `CCCCc1ccc(NC(=O)COCC)cc1`, the cell count in experiment [1] amounted to 366. In addition, the inhibition in experiment [1] is -2.7% (inactive); in experiment [3], -34.5% (inactive); in experiment [7], -24.8% (inactive); in experiment [8] it was -77.1% (inactive). Moreover, the inhibition of aggregation in experiment [2] was -8.1% (inactive). Also, the values for the nuclei count in experiment [2] and in experiment [3] were 110% and 98.4%, respectively. The values for the fluorescence slope in experiment [4] and in experiment [6] were -0.585 (inactive) and 0.00366 (inactive), respectively. Further, in experiment [5], the NADPH fluorescence slope was 1.7e-05 (inactive).

On to `CCSc1nc2c(c(=O)n(C)c(=O)n2C)n1Cc1ccc(Cl)cc1`, for which the cell count in experiment [1] was 440. In addition, the inhibition in experiment [1] is 3.3% (inactive); in experiment [3], -15.6% (inactive); in experiment [7], 11.8% (inactive); in experiment [8], 4.67% (inactive). Besides, in experiment [2], the inhibition of aggregation is 0.4% (inactive). The nuclei count in experiment [2] turned out to be 106%; in experiment [3] it was 112%. Besides, the fluorescence slope in experiment [4] is -0.527 (inactive); in experiment [6] it was 0.00489 (inactive). In addition, the NADPH fluorescence slope in experiment [5] was -4.7e-05 (inactive).

Take `Cc1cc(NC(=O)c2ccccc2Oc2ccccc2)no1`: the cell count in experiment [1] came to 708. The inhibition in experiment [1] was -0.2% (inactive); in experiment [3], 23.9% (inactive); in experiment [7] it was 12.4% (inactive); in experiment [8], 9.02% (inactive). For the same molecule, the inhibition of aggregation in experiment [2] is 23.9% (inactive). Besides, the nuclei count in experiment [2] is 102%; in experiment [3], 101%. In addition, the fluorescence slope in experiment [4] is -0.532 (inactive); in experiment [6], 0.00465 (inactive). For the same molecule, the NADPH fluorescence slope in experiment [5] was -6.9e-05 (inactive).

Regarding `C=CCNC(=O)CSc1ccc(Cl)cc1`, the cell count in experiment [1] came to 339. Moreover, the inhibition is 7.4% (inactive) in experiment [1], -99.8% (inactive) in experiment [3], 5.55% (inactive) in experiment [7] and -3.36% (inactive) in experiment [8]. Besides, in experiment [2], the inhibition of aggregation is -7.8% (inactive). The nuclei count in experiment [2] amounted to 96%; in experiment [3] it was 101%. In addition, the fluorescence slope was -0.448 (inactive) in experiment [4] and 0.00478 (inactive) in experiment [6]. Further, the NADPH fluorescence slope in experiment [5] was -0.000358 (inactive).

For the molecule `Cc1ccc(S(=O)(=O)N2CCCC2C(=O)OCc2ccco2)cc1` (centres undefined), the cell count in experiment [1] is 411. Further, the inhibition was -8.4% (inactive) in experiment [1], -0.1% (inactive) in experiment [3], -9.42% (inactive) in experiment [7] and -8.59% (inactive) in experiment [8]. In addition, the inhibition of aggregation in experiment [2] was -7.8% (inactive). Further, the nuclei count in experiment [2] came to 99%; in experiment [3], 102%. The fluorescence slope is -0.499 (inactive) in experiment [4] and 0.005 (inactive) in experiment [6]. In experiment [5], the NADPH fluorescence slope is -4e-05 (inactive).

`O=P(O)(O)c1ccccc1OCCOCCOc1ccccc1P(=O)(O)O`: the cell count in experiment [1] came to 311. In addition, the inhibition in experiment [1] is -0.9% (inactive); in experiment [3], -21.3% (inactive); in experiment [7], 11.2% (inactive); in experiment [8], 15.3% (inactive). Moreover, the inhibition of aggregation in experiment [2] is 8% (inactive). Further, the nuclei count in experiment [2] is 60.2%; in experiment [3] it was 86.4%. Further, the fluorescence slope in experiment [4] was -0.308 (inactive); in experiment [6] it was 0.00635 (inactive). The NADPH fluorescence slope in experiment [5] was -5.3e-05 (inactive).

On to `O=C1CC2CS(=O)(=O)CC2N1c1ccc(Oc2ccccc2)cc1` (centres undefined), for which the cell count in experiment [1] was 330. Further, the inhibition in experiment [1] was 3.1% (inactive); in experiment [3], -33.8% (inactive); in experiment [7] it was 17.3% (inactive); in experiment [8], 33% (inactive). Further, the inhibition of aggregation in experiment [2] is 5.7% (inactive). In addition, the values for the nuclei count in experiment [2] and in experiment [3] were 88.5% and 106%, respectively. Further, the fluorescence slope in experiment [4] was -0.395 (inactive); in experiment [6], 0.00573 (inactive). In addition, in experiment [5], the NADPH fluorescence slope was -8.8e-05 (inactive).

Turning to `CCOC(=O)CNS(=O)(=O)c1c(C)noc1C`, the cell count in experiment [1] is 562. Further, the inhibition is -2.5% (inactive) in experiment [1], -40.9% (inactive) in experiment [3], 1.51% (inactive) in experiment [7] and 2.6% (inactive) in experiment [8]. In addition, the inhibition of aggregation in experiment [2] was -0.2% (inactive). For the same molecule, the values for the nuclei count in experiment [2] and in experiment [3] were 108% and 105%, respectively. Also, the fluorescence slope was -0.441 (inactive) in experiment [4] and 0.00456 (inactive) in experiment [6]. For the same molecule, the NADPH fluorescence slope in experiment [5] was -0.000338 (inactive).

For the molecule `Cc1ccccc1C(=O)N1CCC(C(=O)Nc2ccc(S(=O)(=O)N3CCCC3)cc2)CC1`, the cell count in experiment [1] was 186. Besides, the inhibition in experiment [1] is 6.1% (inactive); in experiment [3], 12.2% (inactive); in experiment [7] it was 8.84% (inactive); in experiment [8], 16.9% (inactive). The inhibition of aggregation in experiment [2] is -11% (inactive). The nuclei count stood at 105% in experiment [2] and 97.5% in experiment [3]. In addition, the fluorescence slope is -0.566 (inactive) in experiment [4] and 0.0067 (inactive) in experiment [6]. The NADPH fluorescence slope in experiment [5] was -3.8e-05 (inactive).

For the molecule `COC(=O)c1ccccc1NC(=O)Nc1cc(C)cc(C)n1`, in experiment [1], the cell count was determined as 205. The inhibition in experiment [1] was 0.9% (inactive); in experiment [3], 10.8% (inactive); in experiment [7], 6.32% (inactive); in experiment [8], 99% (active). The inhibition of aggregation in experiment [2] is -2.4% (inactive). The nuclei count in experiment [2] was 71.9%; in experiment [3], 140%. The fluorescence slope in experiment [4] was -0.504 (inactive); in experiment [6], 0.00537 (inactive). For the same molecule, in experiment [5], the NADPH fluorescence slope was -2.5e-05 (inactive).

For `COc1cccc(-c2cc(C(=O)N3CCCc4ccccc43)no2)c1`, the cell count in experiment [1] is 406. Moreover, the inhibition in experiment [1] is -23% (inactive); in experiment [3], -13.2% (inactive); in experiment [7], 0.639% (inactive); in experiment [8], -88.4% (inactive). For the same molecule, in experiment [2], the inhibition of aggregation is -4.7% (inactive). Besides, the nuclei count in experiment [2] was determined as 102%; in experiment [3], 94.5%. For the same molecule, the fluorescence slope is -0.217 (inactive) in experiment [4] and 0.00726 (inactive) in experiment [6]. For the same molecule, in experiment [5], the NADPH fluorescence slope is -1.8e-05 (inactive).

`Cc1ccccc1N(CC(=O)NCC1CCCO1)C(=O)C1(C)CC(=O)N=C2C=CC=CN21` (centres undefined): the cell count in experiment [1] stood at 651. Further, the inhibition in experiment [1] was -9.4% (inactive); in experiment [3], -111% (inactive); in experiment [7], 3.63% (inactive); in experiment [8] it was 1.93% (inactive). In addition, in experiment [2], the inhibition of aggregation is -3.5% (inactive). Besides, the nuclei count in experiment [2] was determined as 100%; in experiment [3], 133%. The figures for the fluorescence slope in experiment [4] and in experiment [6] were -0.492 (inactive) and 0.00558 (inactive), respectively. The NADPH fluorescence slope in experiment [5] was -9.2e-06 (inactive).
